ChEMBL document CHEMBL1128590, “erbB-2 oncogene inhibition by geldanamycin derivatives: synthesis, mechanism of action, and structure-activity relationships” (J Med Chem, 1995)
pIC50: −log10 of the molar value.

Assays:
Mus musculus [1] = experiment: In vivo inhibition of p185 phosphotyrosine in nu/nu nude mice bearing Fisher rat embryo cells transfected with human erbB-2 at 200 mg/kg; assay type: functional
In short: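 Nude CD-1 (nu/nu) mice bearing subcutaneous FRE/erbB-2 tumours were dosed ip at 200 mg/kg at days 12-14 (~1 cm tumours). Tumours were removed 3 h later and extracted for p185 phosphotyrosine. The value is percent inhibition.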

SK-BR-3 = experiment: In vitro inhibition of p185 erbB-2 oncoprotein in human breast cancer SK-BR-3 cells; assay type: functional, cell-based
In short: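 Cellular assay with read-out as depletion of p185 erbB-2 protein after drug treatment of the cells. This depletion tracks inhibition of p185 autophosphorylation.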

Mus musculus [2] = experiment: In vivo inhibition of p185 phosphotyrosine in nu/nu nude mice bearing Fisher rat embryo cells transfected with human erbB-2 at 400 mg/kg; assay type: functional
In short: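 FRE/erbB-2 cells were implanted subcutaneously in CD-1 (nu/nu) mice. At days 12-14 (~1 cm) the mice received 400 mg/kg ip. After 3 h, tumours were excised and extracted to isolate p185 phosphotyrosine. The value is percent inhibition.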

| SMILES | inhibition in vivo at 200 mg/kg (Mus musculus [1]) | pIC50 (SK-BR-3) | inhibition in vivo at 400 mg/kg (Mus musculus [2]) |
| --- | --- | --- | --- |
| CO[C@H]1/C=C\C=C(/C)C(=O)NC2=CC(=O)C(N3CCC3)=C(C[C@@H](C)C[C@H](OC)[C@H](OC(C)=O)[C@@H](C)/C=C(\C)[C@@H]1OC(N)=O)C2=O | 78% | 7.15 | – |
| CO[C@H]1C[C@H](C)CC2=C(N3CCC3)C(=O)C=C(NC(=O)/C(C)=C/CC[C@H](OC)[C@@H](OC(N)=O)/C(C)=C/[C@H](C)[C@H]1O)C2=O | – | – | 44% |
| CO[C@H]1/C=C\C=C(/C)C(=O)NC2=CC(=O)C(N)=C(C[C@@H](C)C[C@H](OC)[C@H](O)[C@@H](C)/C=C(\C)[C@@H]1OC(N)=O)C2=O | – | – | 59% |
| CO[C@H]1/C=C\C=C(/C)C(=O)NC2=CC(=O)C(N)=C(C[C@@H](C)C[C@H](OC)[C@@H](F)[C@@H](C)/C=C(\C)[C@@H]1OC(N)=O)C2=O | 46% | 6.85 | – |
